Measurements taken from PMC3733255 (Clinical cancer research : an official journal of the …, 2012).

How the values were obtained:
TS543 glioblastoma = assay: Ex vivo NIRF imaging of sliced brains; type: in vivo, mouse; details: TS543 model, brain slices 48 hours after probe injection, mean±SEM
How it was run: (§1)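 Test probe (1 nmol) injected via tail vein; controls were 1 nmol nonspecific RAD-peptide dye conjugate and a blocking mix (1 nmol probe plus 20 nmol unlabeled cRGD). Mice were killed at 48 h; whole brains were sliced coronally and imaged on Odyssey (800 nm channel, sensitivity 5, 21 μm resolution). Signal was background-subtracted and area-weighted, tumor vs corresponding normal brain; tumor confirmed by H&E.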

RCAS-PDGF glioblastoma = assay: Ex vivo NIRF imaging of sliced brains; type: in vivo, mouse; details: RCAS-PDGF model, brain slices 48 hours after probe injection, mean±SEM
How it was run: as §1

U-87 MG glioblastoma = assay: Ex vivo NIRF imaging of sliced brains; type: in vivo, mouse; details: U-87 MG model, brain slices 48 hours after probe injection, mean±SEM
How it was run: as §1

[1] = preclinical model; cited from earlier work

IRDye 800CW-conjugated cyclic Arg-Ala-Asp-D-Phe-Lys (head to tail) [IRDye 800CW-RAD, IRDye 800CW-conjugated cyclic Arg-Ala-Asp-D-Phe-Lys peptide]
T/N ratio ex vivo (area-normalized fluorescence-800, tumor vs normal brain) (TS543 glioblastoma): 11.6±1.0
T/N ratio ex vivo (area-normalized fluorescence-800, tumor vs normal brain) (RCAS-PDGF glioblastoma): 11.6±1.1
T/N ratio ex vivo (area-normalized fluorescence-800, tumor vs normal brain) (U-87 MG glioblastoma): 10.5±1.0

CC1(C)C(=CC=C2CCCC(C=CC3=[N+](CCCCCC(=O)[O-])c4ccc(S(=O)(=O)[O-])cc4C3(C)C)=C2Oc2ccc(S(=O)(=O)[O-])cc2)N(CCCCS(=O)(=O)[O-])c2ccc(S(=O)(=O)[O-])cc21.[Na+].[Na+].[Na+].[Na+] [IRDye 800CW]
Toxicity [1]: good results
